Published values pooled from the literature.
Compare with care: the assays were run in different laboratories.
Target: MAP kinase-activated protein kinase 5 (MAPKAPK5, Homo sapiens, UniProt Q8IW41)
One construct used (Q8IW41 1-473): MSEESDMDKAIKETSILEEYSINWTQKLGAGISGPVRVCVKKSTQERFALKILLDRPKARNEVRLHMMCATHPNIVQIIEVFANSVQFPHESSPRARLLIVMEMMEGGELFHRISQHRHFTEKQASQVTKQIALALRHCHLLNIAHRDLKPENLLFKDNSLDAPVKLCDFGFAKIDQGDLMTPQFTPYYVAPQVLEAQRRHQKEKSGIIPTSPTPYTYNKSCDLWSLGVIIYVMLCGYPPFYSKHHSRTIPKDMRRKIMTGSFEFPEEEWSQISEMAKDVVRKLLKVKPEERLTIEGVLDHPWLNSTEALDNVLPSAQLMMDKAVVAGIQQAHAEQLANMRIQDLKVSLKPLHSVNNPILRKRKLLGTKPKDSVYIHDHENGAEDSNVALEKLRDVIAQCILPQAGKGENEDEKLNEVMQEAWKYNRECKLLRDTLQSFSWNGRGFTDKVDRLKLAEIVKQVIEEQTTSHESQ

Structure (SMILES) | assay | conditions | endpoint | value
C#Cc1n[nH]c2c(-c3cn(C(C)c4ccccn4)c(=O)[nH]c3=O)cc(F)cc12 (centres unmarked) | enzyme activity, inhibitor | 1 µM | inhibition | 5.8%
Cn1cc(-c2cccc(N3CCc4c(sc5c4CC(C)(C)C5)C3=O)c2CO)cc(Nc2ccncn2)c1=O | enzyme activity, inhibitor | 1 µM | inhibition | 3%
COc1cc(Nc2ncc(F)c(Nc3ccc4c(n3)NC(=O)C(C)(C)O4)n2)cc(OC)c1OC | binding, competition with immobilised ligand | 10 µM | inhibition | 19%
Cn1cncc1[C@](O)(COc1ccc(C#N)cc1-c1ccc(OC(F)(F)F)cc1)c1ccc(C#N)cc1 | cell-free assay, competition with immobilised ligand | 1 µM | remaining binding | 90%
O=c1[nH]c2ccccc2n1C1CCN(Cc2ccc(-c3[nH]c4cc5ncnc5cc4nc3-c3ccccc3)cc2)CC1 | cell-free assay | 0.5 µM | remaining signal | 97.4%
Nc1ncc(-c2nc(N3CCOCC3)nc(N3CCOCC3)n2)c(C(F)F)n1 | binding, competition with immobilised ligand | 10 µM | remaining binding | 72%
N#CC1(c2ccccn2)CCN(Cc2cc(C(=O)O)c(=O)n3ccccc23)CC1 | cell-free assay, competition with immobilised ligand | 1 µM | remaining binding | 56%
COc1ncccc1-c1cnn2ccc(N3CCN(C(=O)OC(C)C)CC3)nc12 | binding, competition with immobilised ligand | 1 µM | remaining binding | 100%
CC(C)(C)c1cc(C=C(C#N)C#N)cc(Br)c1O | enzyme activity, inhibitor | 0.5 µM | remaining activity | 97.4%
C#Cc1n[nH]c2c(-c3cn([C@@H](C)c4ccccc4)c(=O)[nH]c3=O)cc(F)cc12 | enzyme activity, inhibitor | 0.1 µM | inhibition | 1.8%
Cn1cc(-c2cc(F)cc(N3CCn4c(cc5c4CCCC5)C3=O)c2CO)cc(Nc2ccc(N3CCN(C4COC4)CC3)cn2)c1=O | enzyme activity, inhibitor | 0.1 µM | inhibition | 9%
